ChEMBL document CHEMBL5678802, “Small-molecule p21-activated kinase inhibitor PF-3758309 is a potent inhibitor of oncogenic signaling and tumor growth” (Proc Natl Acad Sci U S A, 2010)
pIC50, pKi: −log10 of the molar value.

Experiments:
SW948 = test: Antiproliferative activity against human SW948 cells assessed as inhibition of cell proliferation incubated for 3 days by CellTiter-Glo Luminescent Cell Viability Assay; format: functional, cell-based; conditions: SW948, 72 h
Summary of the method: (§1)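 Cells of each line were plated in 384-well plates on day 1 and exposed to compound from day 2 for 3 days. On day 5 all medium was aspirated. Viable cell number was read by CellTiter-Glo luminescence, which quantifies cellular ATP.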

LS174T = test: Antiproliferative activity against human LS174T cells assessed as inhibition of cell proliferation incubated for 3 days by CellTiter-Glo Luminescent Cell Viability Assay; format: functional, cell-based; conditions: 72 h
Summary of the method: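 Cancer cell lines seeded in 384-well plates on day 1; compound added on day 2 and left for 3 days. On day 5 all medium was aspirated, and viable cells were quantified by CellTiter-Glo luminescence, which measures cellular ATP. Dose-dependent effects on proliferation were determined.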

NCI-H1975 = test: Antiproliferative activity against human NCI-H1975 cells assessed as inhibition of cell proliferation incubated for 3 days by CellTiter-Glo Luminescent Cell Viability Assay; format: functional, cell-based; conditions: NCI-H1975, 72 h
Summary of the method: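 Cancer cell lines seeded in 384-well plates on day 1; compound added on day 2 and incubated 3 days. On day 5 media aspirated and viable cells quantified by ATP content using CellTiter-Glo luminescence; dose-dependent proliferation effects determined.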

NCI-H23 = test: Antiproliferative activity against human NCI-H23 cells assessed as inhibition of cell proliferation incubated for 3 days by CellTiter-Glo Luminescent Cell Viability Assay; format: functional, cell-based; conditions: NCI-H23, 72 h; summary of the method: as §1
[1] = biological target: AMP-activated protein kinase (AMPK) alpha-1/beta-1/gamma-1 (Homo sapiens) (UniProt P54619+Q9Y478+Q13131); test: Inhibition of human AMPK alpha1/beta1/gamma1 in presence of ATP relative to control; format: protein-complex assay; conditions: concentration not given here
Sequence of AMP-activated protein kinase (AMPK) alpha-1/beta-1/gamma-1 (Homo sapiens) (P54619 whole entry): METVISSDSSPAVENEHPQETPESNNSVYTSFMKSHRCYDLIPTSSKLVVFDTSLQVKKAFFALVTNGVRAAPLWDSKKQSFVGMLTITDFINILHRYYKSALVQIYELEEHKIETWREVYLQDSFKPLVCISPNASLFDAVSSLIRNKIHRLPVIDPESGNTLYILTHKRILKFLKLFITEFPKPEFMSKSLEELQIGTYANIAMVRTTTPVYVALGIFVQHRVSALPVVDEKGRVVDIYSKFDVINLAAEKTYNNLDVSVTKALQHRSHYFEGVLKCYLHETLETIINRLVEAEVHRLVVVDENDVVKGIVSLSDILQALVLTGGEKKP
Sequence of AMP-activated protein kinase (AMPK) alpha-1/beta-1/gamma-1 (Homo sapiens) (Q13131 whole entry partner): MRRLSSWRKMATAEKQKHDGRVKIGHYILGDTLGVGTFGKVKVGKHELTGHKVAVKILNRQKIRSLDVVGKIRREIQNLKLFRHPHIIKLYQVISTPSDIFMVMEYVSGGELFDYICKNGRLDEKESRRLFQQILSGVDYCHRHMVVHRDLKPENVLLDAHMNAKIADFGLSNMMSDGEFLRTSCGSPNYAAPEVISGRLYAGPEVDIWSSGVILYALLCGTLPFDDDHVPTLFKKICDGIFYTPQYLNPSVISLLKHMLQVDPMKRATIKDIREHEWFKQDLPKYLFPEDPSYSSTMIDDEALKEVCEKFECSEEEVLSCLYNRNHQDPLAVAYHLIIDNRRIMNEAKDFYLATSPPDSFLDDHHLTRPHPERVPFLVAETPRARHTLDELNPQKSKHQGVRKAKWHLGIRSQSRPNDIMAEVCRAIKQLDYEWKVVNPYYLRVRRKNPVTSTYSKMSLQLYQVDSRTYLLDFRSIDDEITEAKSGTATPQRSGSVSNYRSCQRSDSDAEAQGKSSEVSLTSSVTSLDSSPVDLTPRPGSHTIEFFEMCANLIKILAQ
Sequence of AMP-activated protein kinase (AMPK) alpha-1/beta-1/gamma-1 (Homo sapiens) (Q9Y478 2-270 partner limits assumed): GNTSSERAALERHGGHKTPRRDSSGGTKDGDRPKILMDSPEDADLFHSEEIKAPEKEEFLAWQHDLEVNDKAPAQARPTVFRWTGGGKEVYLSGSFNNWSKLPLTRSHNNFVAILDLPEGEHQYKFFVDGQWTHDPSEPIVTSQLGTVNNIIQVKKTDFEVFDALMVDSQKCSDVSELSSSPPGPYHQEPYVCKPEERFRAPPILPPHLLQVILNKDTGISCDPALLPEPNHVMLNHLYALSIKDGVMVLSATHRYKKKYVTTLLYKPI

[2] = biological target: Serine/threonine-protein kinase N1 (Homo sapiens) (UniProt Q16512); test: Inhibition of human PRK1 in presence of ATP relative to control; conditions: concentration not given here
Sequence of Serine/threonine-protein kinase N1 (Homo sapiens) (Q16512 2-942 limits assumed): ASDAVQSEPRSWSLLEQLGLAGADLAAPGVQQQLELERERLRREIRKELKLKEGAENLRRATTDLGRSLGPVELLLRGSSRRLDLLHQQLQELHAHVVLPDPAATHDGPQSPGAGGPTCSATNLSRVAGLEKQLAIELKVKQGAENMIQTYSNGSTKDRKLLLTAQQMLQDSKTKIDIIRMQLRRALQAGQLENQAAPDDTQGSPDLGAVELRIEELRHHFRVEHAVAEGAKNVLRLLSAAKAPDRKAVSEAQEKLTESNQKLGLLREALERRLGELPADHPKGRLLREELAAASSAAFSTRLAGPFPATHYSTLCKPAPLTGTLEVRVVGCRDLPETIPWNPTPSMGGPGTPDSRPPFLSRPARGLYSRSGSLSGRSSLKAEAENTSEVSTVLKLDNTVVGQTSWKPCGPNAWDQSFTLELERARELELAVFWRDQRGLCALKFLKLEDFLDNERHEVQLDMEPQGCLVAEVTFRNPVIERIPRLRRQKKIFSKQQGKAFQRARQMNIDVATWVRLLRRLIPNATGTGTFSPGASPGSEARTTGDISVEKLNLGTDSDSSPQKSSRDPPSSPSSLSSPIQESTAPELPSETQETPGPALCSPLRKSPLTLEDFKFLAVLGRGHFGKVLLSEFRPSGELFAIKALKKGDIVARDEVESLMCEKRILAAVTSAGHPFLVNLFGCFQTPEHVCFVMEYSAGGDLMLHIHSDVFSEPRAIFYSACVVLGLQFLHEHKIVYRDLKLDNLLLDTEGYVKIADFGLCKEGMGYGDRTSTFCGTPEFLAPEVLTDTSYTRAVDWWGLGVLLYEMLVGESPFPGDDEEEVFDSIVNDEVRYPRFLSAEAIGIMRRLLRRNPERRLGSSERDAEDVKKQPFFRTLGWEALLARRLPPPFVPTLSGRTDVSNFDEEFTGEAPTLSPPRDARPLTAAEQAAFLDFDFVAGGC

[3] = biological target: Protein kinase C beta type (Homo sapiens, UniProt P05771); test: Inhibition of human PKCbeta1 assessed as inhibition constant in presence of ATP
Sequence of Protein kinase C beta type (P05771 whole entry): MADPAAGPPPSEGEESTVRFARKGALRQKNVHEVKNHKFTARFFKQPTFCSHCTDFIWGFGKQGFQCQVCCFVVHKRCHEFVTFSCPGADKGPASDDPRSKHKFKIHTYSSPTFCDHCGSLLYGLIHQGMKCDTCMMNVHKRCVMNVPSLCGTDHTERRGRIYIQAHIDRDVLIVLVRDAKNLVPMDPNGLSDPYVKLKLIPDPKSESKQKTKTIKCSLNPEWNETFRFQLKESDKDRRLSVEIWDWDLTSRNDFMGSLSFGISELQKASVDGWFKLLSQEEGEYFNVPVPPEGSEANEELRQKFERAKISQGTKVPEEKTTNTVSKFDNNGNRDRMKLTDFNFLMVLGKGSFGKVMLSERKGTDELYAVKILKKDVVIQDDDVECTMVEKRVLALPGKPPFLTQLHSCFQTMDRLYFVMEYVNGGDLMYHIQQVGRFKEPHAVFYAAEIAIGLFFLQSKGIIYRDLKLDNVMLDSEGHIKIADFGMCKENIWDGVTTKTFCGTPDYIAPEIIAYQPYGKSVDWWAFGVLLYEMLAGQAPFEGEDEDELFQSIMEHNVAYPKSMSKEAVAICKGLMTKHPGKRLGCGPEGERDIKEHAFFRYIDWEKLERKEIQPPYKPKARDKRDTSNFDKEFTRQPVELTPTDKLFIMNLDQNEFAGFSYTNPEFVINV

[4] = Drug concentration in nude mouse plasma xenografted with human HCT-116 cells at 0.36 mg/kg administered via pump for 9 days by LC-MS/MS analysis; format: ADME, organism-based; conditions: time 9 day
A549 = test: cells; conditions: Homo sapiens, A549, 144 h

Cc1nc(Nc2n[nH]c3c2CN(C(=O)N[C@H](CN(C)C)c2ccccc2)C3(C)C)c2sccc2n1 [PF-03758309]
pIC50 (SW948): 8.37
pIC50 (LS174T): 8.14
pIC50 (NCI-H1975): 7.77
pIC50 (NCI-H23): 7.60
inhibition [1]: 101%
inhibition [2]: 86%
pKi [3]: 6.73
concentration at 216 h [4]: 1.7 ng/mL
pIC50 (A549): 7.56
